Most compounds without a hit are left out; they make up all but 5.9% or so of the library.
T cruzi growth-1 = T. cruzi proliferation inhibition; T. cruzi beta-gal in NIH3T3, GalScreen luminescence, 90 h; 5.9% of 77,000 active; inhibition, % at 8.34 µM;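 active means mean inhibition above about 93%, with at least 55% of replicates each passing it, limit read from the data, passing the limit was not always enough; inconclusive means only one of those two conditions holds; inactive means neither condition holds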
KDM4C inh = KDM4C (human) demethylase inhibition. Q9H3R0. 0.15% of 96,000 active. GST-KDM4C 2-372, H3K9me3 peptide, LANCE TR-FRET. AID 720574. inhibition, % at 12.5 µM;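 active means mean replicate inhibition above about 25%, with at least 55% of replicates also reaching it, limit read from the data, passing the limit was not always enough; inconclusive means only one of those two conditions met; inactive means neither condition met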
Target sequence (Q9H3R0 2-372 limits assumed): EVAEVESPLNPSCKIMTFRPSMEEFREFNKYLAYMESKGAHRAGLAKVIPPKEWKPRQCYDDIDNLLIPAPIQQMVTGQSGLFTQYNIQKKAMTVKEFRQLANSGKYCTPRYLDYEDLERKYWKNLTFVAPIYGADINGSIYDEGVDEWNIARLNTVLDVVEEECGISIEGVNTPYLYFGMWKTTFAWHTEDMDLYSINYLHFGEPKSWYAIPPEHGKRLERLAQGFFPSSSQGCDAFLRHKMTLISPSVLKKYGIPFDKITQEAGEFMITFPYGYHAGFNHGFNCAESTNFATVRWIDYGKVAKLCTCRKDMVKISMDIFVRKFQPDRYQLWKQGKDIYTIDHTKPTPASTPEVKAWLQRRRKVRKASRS
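System: N-terminal GST-fused human GASC-1 (KDM4C) fragment, residues 2-372 / Amount: 10 nM GST-KDM4C in enzyme reaction / Also added: H3K9me3 peptide with Fe(II)/2OG / Times: 30 min demethylation and 1 h detection at room temperature / Signal: LANCE TR-FRET / Read-out basis: Fall in 671/618 emission ratio as inhibition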
IDH1 R132H inh = IDH1 R132H (human) inhibition | O75874 | IDH1 R132H reductase, diaphorase/resazurin fluorescence, 60 min | inhibition, % at 10 µM | 0.18% of 70,000 active; in the data active means inhibition above about 34%; inconclusive means no clear call, values can overlap the other calls; inactive means below about 11%
Pf Dd2 inh = P. falciparum Dd2 growth inhibition | 2.3% of 94,000 active | SYBR Green, 72 h; active compounds read low | AID 1159554 | activity change, % at 10 µM; in the data active means activity change below about -80%; inconclusive means no clear call, values can overlap the other calls
T cruzi growth-2 = Trypanosoma cruzi proliferation inhibition; shares compounds with T cruzi growth-1; T. cruzi beta-gal in NIH3T3, GalScreen luminescence, 90 h; inhibition, % at 8.35 µM; 72% of 5,600 active; AID 651739;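 active means mean replicate inhibition above about 95% and at least 55% of replicates individually reaching it, limit read from the data; inconclusive means only one of the two criteria is met; inactive means neither criterion is met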
T cruzi growth-3 = Trypanosoma cruzi proliferation inhibition; shares compounds with T cruzi growth-1; T. cruzi beta-gal in NIH3T3, GalScreen luminescence, 90 h; inhibition, % at 2.09 µM; 21% of 5,600 active; AID 651740;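 active means mean inhibition above about 95%, with at least 55% of replicates also reaching it, limit read from the data; inconclusive means meets just one of the two conditions; inactive means meets neither condition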
NIH3T3 tox = kills mouse NIH/3T3 fibroblasts; cytotoxicity (signal decrease), % at 8.35 µM; shares compounds with T cruzi growth-1; NIH/3T3 viability, CellTiter-Glo ATP luminescence, 90 h; 14% of 5,600 active;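 active means mean signal decrease across replicates above about 35% based on untreated-well scatter, with enough replicates individually passing, limit read from the data; inconclusive means no rule stated though some were filed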
3T3 cytotox 2 = cytotoxicity in mouse NIH/3T3 fibroblasts. 56% of 5,600 active. NIH/3T3 viability, CellTiter-Glo ATP luminescence, 90 h. inhibition, % at 24.9 µM. shares compounds with T cruzi growth-1;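 active means mean loss of cell viability signal at or above a set limit, and enough replicates individually reaching it; inconclusive means meets only the mean limit or only the replicate share; inactive means meets neither condition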
A number is an active result; n = inactive; u = inconclusive; x = no result shown.

SMILES | T cruzi growth-1 | KDM4C inh | IDH1 R132H inh | Pf Dd2 inh | T cruzi growth-2 | T cruzi growth-3 | NIH3T3 tox | 3T3 cytotox 2
COc1ccc(C#Cc2ccc([C@@H]3[C@H](CO)N4CCCCN(C(=O)Nc5ccccc5)C[C@@H]34)cc2)cc1 | n | n | x | n | x | x | x | x
COc1cc([N+](=O)[O-])ccc1NC(=S)NCc1cccnc1 | x | x | n | x | x | x | x | x
O=S(=O)(c1ccccc1)N1CCCCN2[C@H](CO)[C@@H](c3ccc(C#Cc4ccccc4)cc3)[C@H]2C1 | 103 | n | x | n | 107 | 103 | 57 | 92
O=C(N/N=C/c1cc(Cl)cc(Cl)c1O)c1ccccc1O | x | x | n | x | x | x | x | x
O=S(=O)(c1ccccc1F)N1CC[C@@H]2[C@H](CO)Nc3ccc(-c4ccc(F)cc4)cc3[C@@H]21 | u | n | x | n | n | n | n | 105
CC(C)C#Cc1ccc2c(c1)O[C@H](CN(C)C(=O)C1CCC1)[C@H](C)CN([C@H](C)CO)S2(=O)=O | n | n | x | n | x | x | x | x
COc1ccc(Oc2ccc(NC(=O)C(C)N3C(=O)C4C5C=CC(C6CC56)C4C3=O)cc2)cc1 (stereo not given) | x | x | n | x | x | x | x | x
CC(C)C#Cc1ccc([C@H]2[C@@H](CO)N(C(=O)c3cccc(F)c3)[C@H]2C#N)cc1 | n | n | x | n | x | x | x | x
COc1cccc(NC(=O)N(C)C[C@@H]2Oc3cc(C#Cc4ccccc4)ccc3S(=O)(=O)N([C@H](C)CO)C[C@H]2C)c1 | u | x | n | u | 99 | n | 52 | 39
COc1ccccc1C#Cc1ccc([C@H]2[C@@H](C#N)N(C(=O)C3CC3)[C@@H]2CO)cc1 | 97 | n | x | n | 101 | 107 | n | 50
Cc1cc(NC(=O)/C=C\c2ccccc2)nc2c1c(=O)oc1ccccc12 | x | x | n | x | x | x | x | x
C[C@@H]1CN([C@H](C)CO)C(=O)c2cc(NS(=O)(=O)c3ccc(Cl)cc3)ccc2O[C@@H](C)CCCCO[C@H]1CN(C)C(=O)C1CCCCC1 | u | n | x | n | 96 | n | n | 100
CC(C)CC#Cc1ccc2c(c1)O[C@H](CN(C)Cc1ccccc1)[C@@H](C)CN([C@@H](C)CO)S2(=O)=O | 123.5 | n | n | n | 100.0 | 114.3 | n | 103.8
CCn1c(SCc2nc3ccccc3c(=O)[nH]2)nnc1-c1ccccc1F | x | x | n | x | x | x | x | x
COc1cccc(-c2ccc3c(c2)O[C@@H](CN(C)C(=O)C2CCC2)[C@H](C)CN([C@@H](C)CO)S3(=O)=O)c1 | 110 | n | n | n | 97 | u | n | 27
C[C@H](O)C#Cc1ccc([C@H]2[C@H]3CN(S(=O)(=O)c4ccccc4)CCCCN3[C@H]2CO)cc1 | u | n | x | n | 97 | n | n | n
COc1ccccc1CNC(=O)C[C@@H]1CC[C@@H]2[C@H](COC[C@H](O)CN2Cc2cccc(-c3ccncc3)c2)O1 | 117 | n | x | x | n | n | n | 55
CN(C)C(=O)c1cccc(-c2ccc([C@H]3[C@@H](C#N)N(C(=O)C4CCC4)[C@H]3CO)cc2)c1 | 102 | n | x | n | n | n | n | n
C[C@@H]1CCCCO[C@H](CN(C)Cc2ccc(Cl)c(Cl)c2)[C@@H](C)CN([C@@H](C)CO)C(=O)c2cc(NC(=O)CCC(F)(F)F)ccc2O1 | 98.2 | n | n | -94.8 | u | 113.7 | n | 105.9
COc1ccc(S(=O)(=O)Nc2ccc3c(c2)C(=O)N([C@H](C)CO)C[C@@H](C)[C@@H](CN(C)C(=O)C2CCCCC2)OCCCC[C@@H](C)O3)cc1 | n | n | x | n | x | x | x | x
O=C(Cc1ccccn1)N[C@H]1CC[C@@H](CCNS(=O)(=O)c2cccc(F)c2)O[C@@H]1CO | 101 | n | n | n | n | n | n | n
COc1cccc(-c2ccc([C@H]3[C@@H](CO)N(C(=O)c4ccccn4)[C@H]3C#N)cc2)c1 | u | n | x | n | 98.4 | 116.9 | n | 99.1
COCC(=O)N(C)C[C@H]1Oc2ncc(C#CC(C)(C)O)cc2C(=O)N([C@H](C)CO)C[C@H]1C | n | n | n | n | x | x | x | x
COc1cccc(-c2ccc3c(c2)O[C@H](CN(C)Cc2ccncc2)[C@@H](C)CN([C@@H](C)CO)S3(=O)=O)c1 | x | n | n | n | x | x | x | x
CCCNC(=O)N1[C@@H]2c3ccc(-c4ccc(F)cc4)c(=O)n3C[C@@H]2[C@@H](CO)[C@@H]1C(=O)N1CCCCC1 | 102 | n | x | x | n | n | n | n
SMILES | T cruzi growth-1 | KDM4C inh | IDH1 R132H inh | Pf Dd2 inh | T cruzi growth-2 | T cruzi growth-3 | NIH3T3 tox | 3T3 cytotox 2
O=C(Nc1ccccc1F)N1CCCCN2[C@H](CO)[C@H](c3ccc(C4=CCCC4)cc3)[C@H]2C1 | 103 | n | x | n | n | n | n | 103
COC(=O)COc1ccc(NC(=O)c2ccc(OC)c([N+](=O)[O-])c2)cc1 | x | x | n | x | x | x | x | x
COc1cccc(C#Cc2ccc([C@@H]3[C@@H](C#N)N(C(=O)c4ccccn4)[C@@H]3CO)cc2)c1 | 107.9 | n | x | n | 107.9 | n | n | n
C[C@@H]1CN([C@@H](C)CO)C(=O)c2c(c3ccccc3n2C)-c2ccccc2CO[C@@H]1CN(C)Cc1ccc(F)cc1 | x | n | x | n | x | x | x | x
CC1=C(C(=O)Nc2ccccc2)C(c2ccccc2OCc2ccccc2)n2nnnc2N1 (stereo not given) | x | x | n | x | x | x | x | x
Cc1ccc(N(C(=O)COc2ccc(C)cc2C)C2C=CS(=O)(=O)C2)cc1 (stereo not given) | x | x | n | x | x | x | x | x
C[C@@H]1CN([C@H](C)CO)S(=O)(=O)c2ccc(C3=CCCCC3)cc2O[C@H]1CN(C)C(=O)C1CCCCC1 | 109 | n | x | n | 105 | n | n | 105
Cc1noc(C)c1S(=O)(=O)N(C)C[C@H]1OCCCC[C@@H](C)Oc2ccc(NS(=O)(=O)c3ccc(Cl)cc3)cc2C(=O)N([C@@H](C)CO)C[C@H]1C | 107.7 | n | x | n | 102.0 | 100.2 | n | 25.6
Cn1c(SCC(=O)Nc2ccc3c(c2)OCCO3)nnc1-c1cnccn1 | x | x | n | x | x | x | x | x
CC(C)(O[C@@H]1O[C@H](CO)[C@@H](O)[C@H](O)[C@H]1O)[C@@H]1Oc2cc3oc(=O)ccc3cc2[C@H]1O | x | x | n | x | x | x | x | x
CS(=O)(=O)N1[C@H](C#N)[C@H](c2ccc(C#CC3CCCCC3)cc2)[C@@H]1CO | u | n | x | n | 101 | 107 | n | 42
O=C(Nc1cc(F)ccc1F)N1CCCCN2[C@H](C1)[C@H](c1ccc(C3=CCCCC3)cc1)[C@@H]2CO | n | n | x | n | x | x | x | x
C[C@H](CO)N1C[C@H](C)[C@H](CN(C)Cc2cncnc2)Oc2cc(C3=CCCCC3)ccc2S1(=O)=O | n | n | n | n | x | x | x | x
